The values that follow come from ChEMBL document CHEMBL4622949, “A chalcone derivative binds a putative allosteric site of YopH: Inhibition of a virulence factor of Yersinia” (Bioorg Med Chem Lett, 2020).

pIC50, pKi: −log10 of the molar value.

Test [1] concerns the target T1, Tyrosine-protein phosphatase non-receptor type 22 (Homo sapiens, UniProt Q9Y2R2).
T1 sequence (Q9Y2R2 whole entry): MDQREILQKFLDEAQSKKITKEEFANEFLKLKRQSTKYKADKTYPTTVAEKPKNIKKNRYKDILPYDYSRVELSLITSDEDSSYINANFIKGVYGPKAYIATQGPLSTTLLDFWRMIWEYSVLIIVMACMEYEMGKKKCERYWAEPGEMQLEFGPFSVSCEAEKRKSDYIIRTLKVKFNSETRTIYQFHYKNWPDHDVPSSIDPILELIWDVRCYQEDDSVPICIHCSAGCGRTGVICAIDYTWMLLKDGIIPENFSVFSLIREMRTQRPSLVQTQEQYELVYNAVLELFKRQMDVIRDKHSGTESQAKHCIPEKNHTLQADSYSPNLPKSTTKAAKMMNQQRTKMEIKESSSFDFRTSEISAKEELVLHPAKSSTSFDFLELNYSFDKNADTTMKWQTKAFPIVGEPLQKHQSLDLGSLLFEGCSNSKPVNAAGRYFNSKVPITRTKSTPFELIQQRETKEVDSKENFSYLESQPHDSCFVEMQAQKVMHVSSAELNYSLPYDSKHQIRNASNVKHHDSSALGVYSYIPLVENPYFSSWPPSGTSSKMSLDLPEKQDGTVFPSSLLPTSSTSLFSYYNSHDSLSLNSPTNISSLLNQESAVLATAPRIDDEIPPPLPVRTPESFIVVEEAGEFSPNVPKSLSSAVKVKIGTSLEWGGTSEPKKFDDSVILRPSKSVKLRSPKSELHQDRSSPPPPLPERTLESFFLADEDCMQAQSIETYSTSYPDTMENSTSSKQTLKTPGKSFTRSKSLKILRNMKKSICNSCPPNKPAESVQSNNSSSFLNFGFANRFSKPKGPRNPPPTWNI
Briefly: Inhibition of LYP (unknown origin) at 25 uM using pNPP as substrate relative to control.

For test [2], the target named is Tyrosine-protein phosphatase YopH (Yersinia enterocolitica) (UniProt P15273). Briefly: Irreversible inhibition of Yersinia enterocolitica YopH assessed as enzyme recovery activity by dilution assay relative to control. Further details: scale not given: the % may be the effect or the level left. Put shortly:
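Reversibility tested by preincubation and dilution: enzyme preincubated with inhibitor, then diluted, and recovered phosphatase activity expressed as a percentage of control.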

The target of test [3] is T2, Tyrosine-protein phosphatase YopH (Yersinia enterocolitica, UniProt P15273). As to the kind of experiment: Inhibition of recombinant Yersinia enterocolitica YopH assessed as reduction in conversion of pNPP to nitrophenol and inorganic phosphate using pNPP as substrate by microplate reader assay. Put shortly: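 Recombinant YopH phosphatase activity was measured in vitro. Values are the average of individual means ± SD from three independent experiments.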
T2 sequence (P15273 whole entry): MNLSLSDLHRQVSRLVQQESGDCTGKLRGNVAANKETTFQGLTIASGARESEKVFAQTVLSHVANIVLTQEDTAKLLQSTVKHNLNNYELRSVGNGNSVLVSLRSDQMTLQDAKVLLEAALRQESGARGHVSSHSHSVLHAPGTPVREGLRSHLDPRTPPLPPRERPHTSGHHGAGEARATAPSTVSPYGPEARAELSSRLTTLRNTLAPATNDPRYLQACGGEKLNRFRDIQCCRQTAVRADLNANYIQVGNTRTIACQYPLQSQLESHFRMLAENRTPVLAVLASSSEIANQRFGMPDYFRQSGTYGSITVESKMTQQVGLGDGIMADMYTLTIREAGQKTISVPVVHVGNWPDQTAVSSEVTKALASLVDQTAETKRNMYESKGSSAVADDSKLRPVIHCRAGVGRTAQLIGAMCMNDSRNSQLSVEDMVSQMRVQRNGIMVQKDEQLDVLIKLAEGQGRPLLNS

For test [4], the target named is T2, Tyrosine-protein phosphatase YopH. As to the kind of experiment: Non-competitive mixed inhibition of Yersinia enterocolitica YopH assessed as inhibition constant. Put shortly: (§1)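 Kinetic parameters were derived from Michaelis–Menten plots of YopH activity with and without inhibitor. Ki and α were obtained from a non-competitive mixed-inhibition analysis. Results are means ± SD of three independent experiments.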

Test [5] shares this target. Briefly: Non-competitive mixed inhibition of Yersinia enterocolitica YopH assessed as inhibition constant for enzyme-substrate complex. Put shortly:
as §1

Sequence of Tyrosine-protein phosphatase YopH (Yersinia enterocolitica) (P15273 whole entry): as above

A word on the inhibition: it is how much of the control response was suppressed. Take `COc1ccccc1C(=O)/C=C/c1ccc(C(=O)O)cc1`: the inhibition at 25 µM in test [1] is 13%. The molecule `O=C(O)c1ccc(/C=C/C(=O)c2ccccc2O)cc1` yielded an inhibition at 25 µM in test [1] of 11.7%. For `O=C(O)c1ccc(/C=C/C(=O)c2cccc3ccccc23)cc1`, testing at 25 µM in test [1] gave an inhibition of 10.3%.

The term pIC50 denotes the IC50 on a negative log10 scale, so that one unit is a factor of ten. Broadly, the pKi is −log10 of the Ki, conventionally taken in molar units. For `O=C(/C=C/c1ccc(O)c(O)c1)O[C@@H](C(=O)O)[C@@H](OC(=O)/C=C/c1ccc(O)c(O)c1)C(=O)O` [CICHORIC ACID], the Activity in test [2] was 0.6%. Moreover, the pIC50 in test [3] is 3.42. Besides, the pKi in test [4] is 4.17; in test [5] it was 4.90. Regarding `COc1ccc(C(=O)/C=C/c2ccc(C(=O)O)cc2)c(OC)c1`, 25 µM produced 3.9% inhibition in test [1].
